{
  "source": "ChEMBL document CHEMBL5653631",
  "about": "“A Potent and Selective ULK1 Inhibitor Suppresses Autophagy and Sensitizes Cancer Cells to Nutrient Stress” (iScience, 2018)",
  "key": {"[1]": {"biological_target": "Serine/threonine-protein kinase MRCK beta (Homo sapiens) (UniProt Q9Y5S2)", "assay": "Inhibition of human recombinant MRCKb at 500 nM in presence of ATP by radiometric assay relative to control"}, "Homo sapiens": {"species": "Homo sapiens", "assay": "Inhibition of human recombinant CK1d at 500 nM in presence of ATP by radiometric assay relative to control"}, "[2]": {"biological_target": "Leucine-rich repeat serine/threonine-protein kinase 2 (Homo sapiens) (UniProt Q5S007)", "sequence (Q5S007 whole entry)": "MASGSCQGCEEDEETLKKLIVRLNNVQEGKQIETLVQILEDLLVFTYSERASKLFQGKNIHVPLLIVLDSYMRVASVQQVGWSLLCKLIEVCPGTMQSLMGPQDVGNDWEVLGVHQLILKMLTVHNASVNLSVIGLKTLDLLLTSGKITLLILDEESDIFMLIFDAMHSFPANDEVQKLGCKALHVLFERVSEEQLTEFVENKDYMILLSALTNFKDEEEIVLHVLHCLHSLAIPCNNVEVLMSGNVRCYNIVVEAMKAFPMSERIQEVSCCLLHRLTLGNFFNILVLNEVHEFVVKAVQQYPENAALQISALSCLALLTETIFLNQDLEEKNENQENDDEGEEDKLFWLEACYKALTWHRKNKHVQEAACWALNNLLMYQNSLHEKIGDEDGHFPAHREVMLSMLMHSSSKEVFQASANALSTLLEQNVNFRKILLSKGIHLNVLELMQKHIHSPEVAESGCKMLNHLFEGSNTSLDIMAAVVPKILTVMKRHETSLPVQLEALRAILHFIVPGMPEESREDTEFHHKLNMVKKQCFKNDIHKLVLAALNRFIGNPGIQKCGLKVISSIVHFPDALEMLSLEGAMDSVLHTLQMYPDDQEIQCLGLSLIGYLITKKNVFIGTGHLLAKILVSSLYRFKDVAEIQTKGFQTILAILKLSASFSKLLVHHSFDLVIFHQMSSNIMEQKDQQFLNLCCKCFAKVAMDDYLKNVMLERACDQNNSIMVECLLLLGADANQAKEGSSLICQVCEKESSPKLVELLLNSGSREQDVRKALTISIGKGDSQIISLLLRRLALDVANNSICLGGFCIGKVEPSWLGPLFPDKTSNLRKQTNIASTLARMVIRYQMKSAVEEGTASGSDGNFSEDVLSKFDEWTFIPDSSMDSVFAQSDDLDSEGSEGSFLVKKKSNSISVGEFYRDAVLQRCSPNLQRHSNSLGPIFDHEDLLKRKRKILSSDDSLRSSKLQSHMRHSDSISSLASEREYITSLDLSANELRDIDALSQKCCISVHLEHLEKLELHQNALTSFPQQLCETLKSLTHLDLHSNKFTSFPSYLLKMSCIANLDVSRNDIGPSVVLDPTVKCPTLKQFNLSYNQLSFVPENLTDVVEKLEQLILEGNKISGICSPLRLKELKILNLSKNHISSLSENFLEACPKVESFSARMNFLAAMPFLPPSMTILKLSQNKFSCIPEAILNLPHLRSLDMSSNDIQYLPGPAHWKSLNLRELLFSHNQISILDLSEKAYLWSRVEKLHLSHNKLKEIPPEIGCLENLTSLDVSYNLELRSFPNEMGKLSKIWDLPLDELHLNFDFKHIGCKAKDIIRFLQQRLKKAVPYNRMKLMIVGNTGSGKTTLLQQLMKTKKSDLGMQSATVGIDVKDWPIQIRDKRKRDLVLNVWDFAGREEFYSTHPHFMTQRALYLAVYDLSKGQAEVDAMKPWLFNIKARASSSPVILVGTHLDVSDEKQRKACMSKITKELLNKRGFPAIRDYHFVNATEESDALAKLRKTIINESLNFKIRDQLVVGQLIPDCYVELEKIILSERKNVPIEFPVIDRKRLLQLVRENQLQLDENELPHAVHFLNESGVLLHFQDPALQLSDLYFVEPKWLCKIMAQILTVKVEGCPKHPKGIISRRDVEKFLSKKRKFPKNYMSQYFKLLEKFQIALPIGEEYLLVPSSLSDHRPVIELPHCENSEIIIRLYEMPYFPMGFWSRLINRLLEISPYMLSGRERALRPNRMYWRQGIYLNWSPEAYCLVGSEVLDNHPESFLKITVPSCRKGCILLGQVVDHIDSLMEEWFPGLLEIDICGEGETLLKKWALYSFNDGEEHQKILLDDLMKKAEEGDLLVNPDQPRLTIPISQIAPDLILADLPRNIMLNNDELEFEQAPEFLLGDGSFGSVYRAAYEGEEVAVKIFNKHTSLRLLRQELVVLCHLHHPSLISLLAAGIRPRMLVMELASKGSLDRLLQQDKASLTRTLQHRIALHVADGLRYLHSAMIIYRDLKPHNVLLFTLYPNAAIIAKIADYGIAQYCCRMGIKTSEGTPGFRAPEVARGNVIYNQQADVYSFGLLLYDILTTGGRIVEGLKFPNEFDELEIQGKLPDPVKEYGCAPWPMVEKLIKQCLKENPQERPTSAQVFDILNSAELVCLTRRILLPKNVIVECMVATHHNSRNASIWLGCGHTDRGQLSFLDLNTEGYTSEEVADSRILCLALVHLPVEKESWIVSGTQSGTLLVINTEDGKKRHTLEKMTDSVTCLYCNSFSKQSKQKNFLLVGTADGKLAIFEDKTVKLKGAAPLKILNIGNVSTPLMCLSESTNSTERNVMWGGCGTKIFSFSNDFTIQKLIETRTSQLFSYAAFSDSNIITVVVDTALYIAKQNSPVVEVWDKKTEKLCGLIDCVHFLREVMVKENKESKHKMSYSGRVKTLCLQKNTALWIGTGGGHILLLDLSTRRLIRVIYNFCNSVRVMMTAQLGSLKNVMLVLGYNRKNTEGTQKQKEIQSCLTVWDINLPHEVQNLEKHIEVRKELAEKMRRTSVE", "assay": "Inhibition of human recombinant LRRK2 at 500 nM in presence of ATP by radiometric assay relative to control"}, "[3]": {"biological_target": "Serine/threonine-protein kinase 24 (Homo sapiens) (UniProt Q9Y6E0)", "sequence (Q9Y6E0 whole entry, looked up)": "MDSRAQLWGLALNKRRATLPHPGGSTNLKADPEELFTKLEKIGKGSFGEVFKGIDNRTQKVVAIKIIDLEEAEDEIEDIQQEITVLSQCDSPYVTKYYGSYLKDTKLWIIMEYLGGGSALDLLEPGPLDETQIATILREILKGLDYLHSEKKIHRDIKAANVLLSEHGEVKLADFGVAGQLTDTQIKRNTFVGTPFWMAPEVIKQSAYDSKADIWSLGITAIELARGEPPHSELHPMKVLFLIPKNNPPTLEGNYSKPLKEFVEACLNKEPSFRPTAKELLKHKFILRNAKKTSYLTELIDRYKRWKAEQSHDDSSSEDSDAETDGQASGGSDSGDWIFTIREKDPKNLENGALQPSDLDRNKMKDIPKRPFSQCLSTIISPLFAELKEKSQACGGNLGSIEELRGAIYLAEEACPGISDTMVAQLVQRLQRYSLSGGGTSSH", "assay": "Inhibition of human recombinant MST3 at 500 nM related to control ULK1"}, "[4]": {"biological_target": "T1, Serine/threonine-protein kinase TAO1 (Homo sapiens) (UniProt Q7L7X3)", "T1 sequence (whole entry)": "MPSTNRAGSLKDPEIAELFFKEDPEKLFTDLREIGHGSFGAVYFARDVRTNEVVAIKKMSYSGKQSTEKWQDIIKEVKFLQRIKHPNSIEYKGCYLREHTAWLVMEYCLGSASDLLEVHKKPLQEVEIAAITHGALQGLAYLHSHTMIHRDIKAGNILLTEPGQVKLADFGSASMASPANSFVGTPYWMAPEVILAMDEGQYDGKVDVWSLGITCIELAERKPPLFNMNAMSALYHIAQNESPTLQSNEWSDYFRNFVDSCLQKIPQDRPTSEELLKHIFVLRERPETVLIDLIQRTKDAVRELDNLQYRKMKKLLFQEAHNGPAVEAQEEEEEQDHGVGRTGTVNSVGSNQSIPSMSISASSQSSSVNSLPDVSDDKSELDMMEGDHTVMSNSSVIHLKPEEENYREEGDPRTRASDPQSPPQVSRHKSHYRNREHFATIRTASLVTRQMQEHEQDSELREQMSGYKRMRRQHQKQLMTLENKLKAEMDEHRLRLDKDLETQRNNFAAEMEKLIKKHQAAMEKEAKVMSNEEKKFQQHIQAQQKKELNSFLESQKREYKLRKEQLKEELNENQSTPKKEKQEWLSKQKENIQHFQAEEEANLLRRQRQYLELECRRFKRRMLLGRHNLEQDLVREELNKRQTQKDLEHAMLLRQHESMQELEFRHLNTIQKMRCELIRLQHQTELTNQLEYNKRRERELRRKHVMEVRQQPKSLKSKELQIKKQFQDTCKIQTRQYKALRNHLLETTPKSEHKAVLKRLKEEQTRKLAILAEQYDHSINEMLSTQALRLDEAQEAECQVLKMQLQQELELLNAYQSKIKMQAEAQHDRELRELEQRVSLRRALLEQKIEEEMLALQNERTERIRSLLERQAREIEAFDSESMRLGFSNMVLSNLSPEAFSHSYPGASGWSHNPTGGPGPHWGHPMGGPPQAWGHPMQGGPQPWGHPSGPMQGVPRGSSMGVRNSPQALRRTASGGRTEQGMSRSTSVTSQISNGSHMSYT", "assay": "Inhibition of human recombinant TAO1 at 15 nM in presence of ATP by radiometric assay relative to control"}, "[5]": {"biological_target": "Ribosomal protein S6 kinase alpha-5 (Homo sapiens) (UniProt O75582)", "sequence (O75582 whole entry, looked up)": "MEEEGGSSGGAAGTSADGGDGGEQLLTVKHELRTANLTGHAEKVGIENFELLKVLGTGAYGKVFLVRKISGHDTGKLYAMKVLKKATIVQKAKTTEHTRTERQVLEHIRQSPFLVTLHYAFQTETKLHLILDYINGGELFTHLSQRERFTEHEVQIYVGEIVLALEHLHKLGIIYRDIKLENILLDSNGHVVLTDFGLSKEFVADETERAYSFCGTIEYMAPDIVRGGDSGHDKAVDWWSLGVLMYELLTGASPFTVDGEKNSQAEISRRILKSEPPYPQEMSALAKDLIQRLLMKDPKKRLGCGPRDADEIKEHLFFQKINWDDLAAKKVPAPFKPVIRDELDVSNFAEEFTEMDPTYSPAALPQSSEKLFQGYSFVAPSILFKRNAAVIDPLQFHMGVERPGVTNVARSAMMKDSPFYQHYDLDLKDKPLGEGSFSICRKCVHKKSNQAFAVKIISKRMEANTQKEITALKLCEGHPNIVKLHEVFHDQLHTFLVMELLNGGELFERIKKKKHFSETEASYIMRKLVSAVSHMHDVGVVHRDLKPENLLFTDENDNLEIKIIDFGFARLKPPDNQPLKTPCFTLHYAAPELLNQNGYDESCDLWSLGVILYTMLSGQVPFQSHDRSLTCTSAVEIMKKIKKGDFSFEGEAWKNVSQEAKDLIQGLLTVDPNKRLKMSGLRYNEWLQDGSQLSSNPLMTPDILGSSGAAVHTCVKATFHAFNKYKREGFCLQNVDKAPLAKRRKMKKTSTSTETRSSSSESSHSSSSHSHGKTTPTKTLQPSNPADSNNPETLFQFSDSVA", "assay": "Inhibition of human recombinant MSK1 at 15 nM related to control ULK1"}, "[6]": {"biological_target": "Calcium/calmodulin-dependent protein kinase type 1B (Homo sapiens) (UniProt Q6P2M8)", "assay": "Inhibition of human recombinant CaMK1b at 15 nM related to control ULK1"}, "[7]": {"biological_target": "Insulin-like growth factor 1 receptor (Homo sapiens) (UniProt P08069)", "sequence (P08069 31-736 limits assumed)": "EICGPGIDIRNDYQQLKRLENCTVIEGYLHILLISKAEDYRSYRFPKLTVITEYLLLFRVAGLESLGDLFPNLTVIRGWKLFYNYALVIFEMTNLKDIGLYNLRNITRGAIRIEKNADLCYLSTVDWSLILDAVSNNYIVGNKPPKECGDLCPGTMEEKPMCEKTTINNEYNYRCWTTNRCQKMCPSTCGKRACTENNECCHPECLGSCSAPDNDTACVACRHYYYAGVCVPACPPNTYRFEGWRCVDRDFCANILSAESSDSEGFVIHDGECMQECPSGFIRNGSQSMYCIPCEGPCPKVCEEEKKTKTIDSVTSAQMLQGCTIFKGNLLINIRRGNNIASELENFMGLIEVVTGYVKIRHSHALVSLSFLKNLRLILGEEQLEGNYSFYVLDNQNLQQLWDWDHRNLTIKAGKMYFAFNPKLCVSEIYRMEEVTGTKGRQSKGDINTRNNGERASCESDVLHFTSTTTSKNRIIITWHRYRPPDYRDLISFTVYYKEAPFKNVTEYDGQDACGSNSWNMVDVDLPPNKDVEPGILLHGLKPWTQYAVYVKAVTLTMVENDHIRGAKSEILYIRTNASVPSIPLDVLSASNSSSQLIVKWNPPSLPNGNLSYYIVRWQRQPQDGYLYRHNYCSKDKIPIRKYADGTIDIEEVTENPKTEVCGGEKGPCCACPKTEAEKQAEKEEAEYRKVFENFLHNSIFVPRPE", "sequence (P08069 741-1367 limits assumed)": "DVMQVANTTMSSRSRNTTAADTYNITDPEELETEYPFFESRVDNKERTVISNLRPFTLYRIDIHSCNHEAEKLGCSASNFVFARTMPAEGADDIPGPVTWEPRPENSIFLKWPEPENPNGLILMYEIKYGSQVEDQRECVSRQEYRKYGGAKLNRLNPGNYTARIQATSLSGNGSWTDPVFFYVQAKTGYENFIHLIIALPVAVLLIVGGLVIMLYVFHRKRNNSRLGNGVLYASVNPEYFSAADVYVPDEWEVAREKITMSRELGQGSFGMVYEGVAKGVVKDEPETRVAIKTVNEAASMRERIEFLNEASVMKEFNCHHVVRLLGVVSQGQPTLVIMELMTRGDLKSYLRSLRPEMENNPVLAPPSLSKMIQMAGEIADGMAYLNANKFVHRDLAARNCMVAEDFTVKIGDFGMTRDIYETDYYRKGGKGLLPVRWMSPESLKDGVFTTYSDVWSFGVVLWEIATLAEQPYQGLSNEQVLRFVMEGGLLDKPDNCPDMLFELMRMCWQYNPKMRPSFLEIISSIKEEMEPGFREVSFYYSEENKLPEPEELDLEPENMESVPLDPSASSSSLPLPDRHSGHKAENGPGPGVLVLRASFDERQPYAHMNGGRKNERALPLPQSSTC", "assay": "Inhibition of human recombinant IGF1R at 15 nM related to control ULK1"}, "[8]": {"biological_target": "T2, Serine/threonine-protein kinase Nek9 (Homo sapiens) (UniProt Q8TD19)", "T2 sequence (whole entry)": "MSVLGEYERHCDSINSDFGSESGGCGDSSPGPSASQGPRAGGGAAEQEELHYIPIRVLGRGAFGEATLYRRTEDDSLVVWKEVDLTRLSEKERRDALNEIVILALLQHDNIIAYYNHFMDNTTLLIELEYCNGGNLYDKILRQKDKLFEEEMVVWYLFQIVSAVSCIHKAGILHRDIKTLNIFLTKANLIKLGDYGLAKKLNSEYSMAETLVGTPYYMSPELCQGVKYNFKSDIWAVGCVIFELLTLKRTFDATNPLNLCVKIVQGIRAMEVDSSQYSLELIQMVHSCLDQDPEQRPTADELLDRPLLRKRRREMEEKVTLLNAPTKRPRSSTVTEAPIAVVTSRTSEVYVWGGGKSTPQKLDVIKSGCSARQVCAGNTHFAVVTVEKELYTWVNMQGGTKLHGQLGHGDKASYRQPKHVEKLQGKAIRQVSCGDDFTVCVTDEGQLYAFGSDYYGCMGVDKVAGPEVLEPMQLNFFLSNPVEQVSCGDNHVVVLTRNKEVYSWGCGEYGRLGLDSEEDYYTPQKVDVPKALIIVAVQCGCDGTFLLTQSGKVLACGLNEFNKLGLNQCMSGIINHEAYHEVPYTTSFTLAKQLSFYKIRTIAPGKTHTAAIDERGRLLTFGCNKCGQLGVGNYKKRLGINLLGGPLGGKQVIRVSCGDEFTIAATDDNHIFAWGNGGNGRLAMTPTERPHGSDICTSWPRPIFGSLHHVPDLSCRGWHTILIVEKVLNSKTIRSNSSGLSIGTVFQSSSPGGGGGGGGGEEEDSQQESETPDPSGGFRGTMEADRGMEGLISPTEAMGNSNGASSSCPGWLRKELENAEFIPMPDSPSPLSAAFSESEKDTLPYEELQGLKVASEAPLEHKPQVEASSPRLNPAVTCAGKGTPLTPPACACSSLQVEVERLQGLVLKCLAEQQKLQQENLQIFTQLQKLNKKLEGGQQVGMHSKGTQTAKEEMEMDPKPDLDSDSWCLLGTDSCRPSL", "assay": "Inhibition of human recombinant NEK9 at 40 nM related to control ULK1"}, "[9]": {"biological_target": "RAC-alpha serine/threonine-protein kinase (Homo sapiens) (UniProt P31749)", "assay": "Inhibition of human recombinant AKT1 at 40 nM related to control ULK1", "how_it_was_run": "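Radiometric activity assays in a panel of 327 human recombinant kinases, each run in duplicate at one inhibitor concentration. Activity remaining is expressed as percent of vehicle control, and percent inhibition is calculated as 100% minus percent activity remaining.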"}, "[10]": {"biological_target": "ALK tyrosine kinase receptor (Homo sapiens) (UniProt Q9UM73)", "assay": "Inhibition of human recombinant ALK at 40 nM in presence of ATP by radiometric assay relative to control", "how_it_was_run": "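Panel of 327 recombinant human kinases in radiometric activity assays, each screened in duplicate at a single inhibitor concentration; percent activity remaining relative to vehicle control, percent inhibition taken as 100 minus activity remaining.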"}},
  "data": [
    {"compound": "CNC(=O)c1ccccc1Oc1nc(Nc2cc(OC)c(OC)c(OC)c2)ncc1Br", "values": [
      {"measurement": "inhibition", "setting": "[1]", "value": 0, "unit": "%"},
      {"measurement": "inhibition", "setting": "Homo sapiens", "value": 10, "unit": "%"},
      {"measurement": "inhibition", "setting": "[2]", "value": 35, "unit": "%"},
      {"measurement": "fold change (FC)", "setting": "[3]", "value": 0.78}
    ]},
    {"compound": "CC(C)[C@H](NC(=O)c1cc(-c2cnn3cc(-c4ccc(OCCN5CCCCC5)cc4)cnc23)cs1)C(F)(F)F", "values": [
      {"measurement": "inhibition", "setting": "[4]", "value": 0, "unit": "%"},
      {"measurement": "fold change (FC)", "setting": "[5]", "value": 0.02},
      {"measurement": "fold change (FC)", "setting": "[6]", "value": 0},
      {"measurement": "fold change (FC)", "setting": "[7]", "value": 0}
    ]},
    {"compound": "O=C(N[C@@H](C1CC1)C(F)(F)F)c1cc(-c2cnn3cc(-c4ccc(F)cc4)cnc23)cs1", "values": [
      {"measurement": "fold change (FC)", "setting": "[8]", "value": 0.07},
      {"measurement": "fold change (FC)", "setting": "[9]", "value": 0},
      {"measurement": "inhibition", "setting": "[10]", "value": 0, "unit": "%"}
    ]}
  ]
}
